# Results as given in ChEMBL document CHEMBL5724801, “EUbOPEN Chemogenomics Library - Multiplex” (2024).
# Where “and” joins values, the source holds several entries; their conditions need not be identical. Identical values can stand only once.
# Test system: U2OS
# Test: Multiplex assay against U2OS
# Type: toxicity, cell-based
# Details: human
# Summary of the method: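 With compound added, live cells were imaged on a CQ1 microscope at 37°C and 5% CO2; staining with Hoechst33342, BioTracker Green Microtubule Cytoskeleton Dye, MitoTracker Red and Annexin V Alexa Fluor 680 had been done at seeding. The CellPathfinder machine-learning gating scheme split cells into Hoechst high-intensity objects or normal cells, normal cells into healthy, pyknosed or fragmented nuclei, and pyknosed cells into mitotic or apoptotic. The tubulin, mitochondrial-mass and membrane-permeability phenotypes are per cents of healthy-nucleus cells.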
# [1] = 12 h, 1 µM, compound concentration 1 uM
# [2] = 12 h, 10 µM, compound concentration 10 uM
# [3] = 24 h, 1 µM, compound concentration 1 uM
# [4] = 24 h, 10 µM, compound concentration 10 uM
# [5] = 48 h, 1 µM, compound concentration 1 uM
# [6] = 48 h, 10 µM, compound concentration 10 uM
smiles,measurement,setting,value
O=C(Nc1ccccc1Br)N[C@@H]1CCN(c2ccc(C(F)(F)F)cn2)C1 [SB-705498],Population Apoptotic (%),[1],38.89% and 33.33%
same,Population Fragmented Nuclei (%),[1],1.94% and 6.43%
same,Population Healthy Nuclei (%),[1],84.95% and 83.04%
same,Population Hoechst High Intensity Objects (%),[1],0%
same,Population Membrane Permeable-Phenotype (%),[1],1.14% and 2.82%
same,Population Mitochondria Different-Phenotype (%),[1],0% and 3.52%
same,Population Mitotic Cells (%),[1],61.11% and 66.67%
same,Population Normal (%),[1],100%
same,Population Pyknosed Nuclei (%),[1],13.11% and 10.53%
same,Population Tubulin-Different-Phenotype (%),[1],0.86% and 0%
same,Total Cell Count,[1],412 and 171
same,Population Apoptotic (%),[2],43.24% and 36.84%
same,Population Fragmented Nuclei (%),[2],0.5% and 3.7%
same,Population Healthy Nuclei (%),[2],90.35% and 82.22%
same,Population Hoechst High Intensity Objects (%),[2],0%
same,Population Membrane Permeable-Phenotype (%),[2],0.55% and 5.41%
same,Population Mitochondria Different-Phenotype (%),[2],0% and 21.62%
same,Population Mitotic Cells (%),[2],56.76% and 63.16%
same,Population Normal (%),[2],100%
same,Population Pyknosed Nuclei (%),[2],9.16% and 14.07%
same,Population Tubulin-Different-Phenotype (%),[2],1.64% and 3.6%
same,Total Cell Count,[2],404 and 135
same,Population Apoptotic (%),[3],45.28% and 27.59%
same,Population Fragmented Nuclei (%),[3],2.03% and 4.69%
same,Population Healthy Nuclei (%),[3],88.17% and 81.69%
same,Population Hoechst High Intensity Objects (%),[3],0.18% and 0%
same,Population Membrane Permeable-Phenotype (%),[3],0.21% and 2.87%
same,Population Mitochondria Different-Phenotype (%),[3],0% and 10.34%
same,Population Mitotic Cells (%),[3],54.72% and 72.41%
same,Population Normal (%),[3],99.82% and 100%
same,Population Pyknosed Nuclei (%),[3],9.8% and 13.62%
same,Population Tubulin-Different-Phenotype (%),[3],0.84% and 0%
same,Total Cell Count,[3],542 and 213
same,Population Apoptotic (%),[4],39.24% and 21.05%
same,Population Fragmented Nuclei (%),[4],0.86% and 1.8%
same,Population Healthy Nuclei (%),[4],85.49% and 86.83%
same,Population Hoechst High Intensity Objects (%),[4],0%
same,Population Membrane Permeable-Phenotype (%),[4],1.82% and 4.14%
same,Population Mitotic Cells (%),[4],60.76% and 78.95%
same,Population Normal (%),[4],100%
same,Population Pyknosed Nuclei (%),[4],13.64% and 11.38%
same,Population Tubulin-Different-Phenotype (%),[4],2.83% and 1.38%
same,Population Apoptotic (%),[5],41.75% and 51.28%
same,Population Fragmented Nuclei (%),[5],3.31% and 2.67%
same,Population Healthy Nuclei (%),[5],86.67% and 86.93%
same,Population Hoechst High Intensity Objects (%),[5],0%
same,Population Membrane Permeable-Phenotype (%),[5],0.9% and 2.76%
same,Population Mitochondria Different-Phenotype (%),[5],0% and 4.29%
same,Population Mitotic Cells (%),[5],58.25% and 48.72%
same,Population Normal (%),[5],100%
same,Population Pyknosed Nuclei (%),[5],10.02% and 10.4%
same,Population Tubulin-Different-Phenotype (%),[5],0.9% and 0.92%
same,Total Cell Count,[5],1028 and 375
same,Population Apoptotic (%),[6],52.22% and 32.26%
same,Population Fragmented Nuclei (%),[6],1.85% and 1.83%
same,Population Healthy Nuclei (%),[6],89.37% and 86.81%
same,Population Hoechst High Intensity Objects (%),[6],0.1% and 0%
same,Population Membrane Permeable-Phenotype (%),[6],1.09% and 4.64%
same,Population Mitochondria Different-Phenotype (%),[6],0.22% and 8.02%
same,Population Mitotic Cells (%),[6],47.78% and 67.74%
same,Population Normal (%),[6],99.9% and 100%
same,Population Pyknosed Nuclei (%),[6],8.78% and 11.36%
same,Population Tubulin-Different-Phenotype (%),[6],2.07% and 1.27%
CC(C)(C)c1ccc(CSc2cnn(C(C)(C)C)c(=O)c2Cl)cc1 [PYRIDABEN],Population Apoptotic (%),[1],79% and 63%
same,Population Fragmented Nuclei (%),[1],28% and 11%
same,Population Healthy Nuclei (%),[1],61% and 81%
same,Population Hoechst High Intensity Objects (%),[1],3% and 0%
same,Population Membrane Permeable-Phenotype (%),[1],3% and 4%
same,Population Mitochondria Different-Phenotype (%),[1],1%
same,Population Mitotic Cells (%),[1],20% and 36%
same,Population Normal (%),[1],97% and 99%
same,Population Pyknosed Nuclei (%),[1],9% and 7%
same,Population Tubulin-Different-Phenotype (%),[1],2% and 3%
same,Total Cell Count,[1],267 and 152
same,Population Apoptotic (%),[2],83% and 87%
same,Population Fragmented Nuclei (%),[2],28% and 15%
same,Population Healthy Nuclei (%),[2],57% and 73%
same,Population Hoechst High Intensity Objects (%),[2],1% and 0%
same,Population Membrane Permeable-Phenotype (%),[2],5%
same,Population Mitochondria Different-Phenotype (%),[2],5% and 2%
same,Population Mitotic Cells (%),[2],16% and 12%
same,Population Normal (%),[2],98% and 100%
same,Population Pyknosed Nuclei (%),[2],14% and 11%
same,Population Tubulin-Different-Phenotype (%),[2],3% and 2%
same,Total Cell Count,[2],209 and 141
same,Population Apoptotic (%),[3],83% and 100%
same,Population Fragmented Nuclei (%),[3],28% and 19%
same,Population Healthy Nuclei (%),[3],58% and 75%
same,Population Hoechst High Intensity Objects (%),[3],1% and 2%
same,Population Membrane Permeable-Phenotype (%),[3],4% and 3%
same,Population Mitochondria Different-Phenotype (%),[3],1%
same,Population Mitotic Cells (%),[3],16% and 0%
same,Population Normal (%),[3],98% and 97%
same,Population Pyknosed Nuclei (%),[3],13% and 5%
same,Population Tubulin-Different-Phenotype (%),[3],1%
same,Total Cell Count,[3],286 and 186
same,Population Apoptotic (%),[4],80%
same,Population Fragmented Nuclei (%),[4],22% and 19%
same,Population Healthy Nuclei (%),[4],61% and 68%
same,Population Hoechst High Intensity Objects (%),[4],2% and 1%
same,Population Membrane Permeable-Phenotype (%),[4],8% and 6%
same,Population Mitochondria Different-Phenotype (%),[4],3% and 1%
same,Population Mitotic Cells (%),[4],19% and 20%
same,Population Normal (%),[4],97% and 98%
same,Population Pyknosed Nuclei (%),[4],15% and 12%
same,Population Tubulin-Different-Phenotype (%),[4],6% and 2%
same,Total Cell Count,[4],234 and 167
same,Population Apoptotic (%),[5],76% and 84%
same,Population Fragmented Nuclei (%),[5],26% and 19%
same,Population Healthy Nuclei (%),[5],63% and 70%
same,Population Hoechst High Intensity Objects (%),[5],3% and 6%
same,Population Membrane Permeable-Phenotype (%),[5],6% and 5%
same,Population Mitochondria Different-Phenotype (%),[5],3%
same,Population Mitotic Cells (%),[5],23% and 15%
same,Population Normal (%),[5],96% and 93%
same,Population Pyknosed Nuclei (%),[5],9%
same,Population Tubulin-Different-Phenotype (%),[5],3% and 2%
same,Total Cell Count,[5],361 and 212
same,Population Apoptotic (%),[6],90% and 95%
same,Population Fragmented Nuclei (%),[6],20% and 16%
same,Population Healthy Nuclei (%),[6],64% and 70%
same,Population Hoechst High Intensity Objects (%),[6],4% and 3%
same,Population Membrane Permeable-Phenotype (%),[6],9% and 5%
same,Population Mitochondria Different-Phenotype (%),[6],4% and 6%
same,Population Mitotic Cells (%),[6],10% and 4%
same,Population Normal (%),[6],95% and 96%
same,Population Pyknosed Nuclei (%),[6],14% and 13%
same,Population Tubulin-Different-Phenotype (%),[6],6% and 4%
same,Total Cell Count,[6],280 and 191
COc1ccc(Cl)cc1[C@]1(F)C(=O)Nc2cc(C(F)(F)F)ccc21 [FLINDOKALNER],Population Apoptotic (%),[1],40.48% and 33.33%
same,Population Fragmented Nuclei (%),[1],1.33% and 3.73%
same,Population Healthy Nuclei (%),[1],87.53% and 81.37%
same,Population Hoechst High Intensity Objects (%),[1],0%
same,Population Membrane Permeable-Phenotype (%),[1],1.21% and 0.76%
same,Population Mitochondria Different-Phenotype (%),[1],0.3% and 7.63%
same,Population Mitotic Cells (%),[1],59.52% and 66.67%
same,Population Normal (%),[1],100%
same,Population Pyknosed Nuclei (%),[1],11.14% and 14.91%
same,Population Tubulin-Different-Phenotype (%),[1],0.61% and 0.76%
same,Total Cell Count,[1],377 and 161
same,Population Apoptotic (%),[2],21.43% and 29.17%
same,Population Fragmented Nuclei (%),[2],2.21% and 3.35%
same,Population Healthy Nuclei (%),[2],86.19% and 83.24%
same,Population Hoechst High Intensity Objects (%),[2],0%
same,Population Membrane Permeable-Phenotype (%),[2],0.64% and 5.37%
same,Population Mitochondria Different-Phenotype (%),[2],0% and 12.08%
same,Population Mitotic Cells (%),[2],78.57% and 70.83%
same,Population Normal (%),[2],100%
same,Population Pyknosed Nuclei (%),[2],11.6% and 13.41%
same,Population Tubulin-Different-Phenotype (%),[2],1.6% and 1.34%
same,Total Cell Count,[2],362 and 179
same,Population Apoptotic (%),[3],41.67% and 37.93%
same,Population Fragmented Nuclei (%),[3],1.57% and 1.48%
same,Population Healthy Nuclei (%),[3],88.98% and 84.24%
same,Population Hoechst High Intensity Objects (%),[3],0%
same,Population Membrane Permeable-Phenotype (%),[3],0.22% and 2.34%
same,Population Mitochondria Different-Phenotype (%),[3],0.22% and 5.26%
same,Population Mitotic Cells (%),[3],58.33% and 62.07%
same,Population Normal (%),[3],100%
same,Population Pyknosed Nuclei (%),[3],9.45% and 14.29%
same,Population Tubulin-Different-Phenotype (%),[3],0.88% and 0.58%
same,Total Cell Count,[3],508 and 203
same,Population Apoptotic (%),[4],29.63% and 42.11%
same,Population Fragmented Nuclei (%),[4],1.38% and 4.65%
same,Population Healthy Nuclei (%),[4],88.02% and 77.67%
same,Population Hoechst High Intensity Objects (%),[4],0%
same,Population Membrane Permeable-Phenotype (%),[4],1.34% and 7.78%
same,Population Mitochondria Different-Phenotype (%),[4],0% and 8.38%
same,Population Mitotic Cells (%),[4],70.37% and 57.89%
same,Population Normal (%),[4],100%
same,Population Pyknosed Nuclei (%),[4],10.61% and 17.67%
same,Population Tubulin-Different-Phenotype (%),[4],1.34% and 0%
same,Total Cell Count,[4],509 and 215
same,Population Apoptotic (%),[5],38.67% and 50%
same,Population Fragmented Nuclei (%),[5],2.32% and 1.61%
same,Population Healthy Nuclei (%),[5],89.42% and 82.32%
same,Population Hoechst High Intensity Objects (%),[5],0%
same,Population Membrane Permeable-Phenotype (%),[5],1.48% and 1.56%
same,Population Mitochondria Different-Phenotype (%),[5],0.12% and 5.08%
same,Population Mitotic Cells (%),[5],61.33% and 50%
same,Population Normal (%),[5],100%
same,Population Pyknosed Nuclei (%),[5],8.27% and 16.08%
same,Population Tubulin-Different-Phenotype (%),[5],0.74% and 0.78%
same,Total Cell Count,[5],907 and 311
same,Population Apoptotic (%),[6],34.18% and 46.94%
same,Population Fragmented Nuclei (%),[6],2.33% and 1.38%
same,Population Healthy Nuclei (%),[6],89.31% and 85.12%
same,Population Hoechst High Intensity Objects (%),[6],0%
same,Population Membrane Permeable-Phenotype (%),[6],0.83% and 3.24%
same,Population Mitochondria Different-Phenotype (%),[6],0% and 5.18%
same,Population Mitotic Cells (%),[6],65.82% and 53.06%
same,Population Normal (%),[6],100%
same,Population Pyknosed Nuclei (%),[6],8.36% and 13.5%
same,Population Tubulin-Different-Phenotype (%),[6],1.3% and 0.32%
same,Total Cell Count,[6],945 and 363
